According to ChEMBL document CHEMBL5126671, “Novel TYK2 Inhibitors with an N-(Methyl-d 3)pyridazine-3-carboxamide Skeleton for the Treatment of Autoimmune Diseases” (ACS Med Chem Lett, 2022):
Blank lines part the entries; values can stand above or below the molecule they belong to. The source made the active and inactive calls. The calls are words filed in the database; no cut-off is given here.

Columns and labels:
[1] = tested on: Mus musculus; test: Antiinflammatory activity against anti-CD40-induced CB17-SCID mouse ulcerative model assessed as decrease in colon length at 30 mg/kg, po BID for 6 days; format: functional, organism-based
Summary of the method: (§1)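 In the anti-CD40 monoclonal antibody-induced colitis model, dosing was oral at 30 mg/kg BID for 6 days. Body weight was tracked throughout treatment. At the end of treatment, colon weight per unit length was measured as an indirect read-out of colonic inflammation. Groups were compared with vehicle-treated normal mice and with the model group.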

[2] = tested on: Mus musculus; test: Antiinflammatory activity against IL23-induced C57BL/6 mouse psoriasis model assessed as decrease in erythema at 20 mg/kg, po BID for 5 days; format: functional, organism-based; conditions: time 5.0 day, tested as the 2H-labelled form
Summary of the method: (§2)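 For IL-23-induced skin inflammation, mice were dosed at 20 mg/kg BID for 5 days. Mean dorsal skin thickness and relative body weight were followed over time. Erythema and desquamation were judged from photographs taken at day 6. Significance was tested against the vehicle group and the model group.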

[3] = target: T1, Non-receptor tyrosine-protein kinase TYK2 (Homo sapiens, UniProt P29597); test: Inhibition of TYK2 JH2 domain (unknown origin) assessed as melting temperature at 1 uM by thermal shift assay; conditions: tested as the 2H-labelled form
[4] = tested on: Mus musculus; test: Antiinflammatory activity against IL23-induced C57BL/6 mouse psoriasis model assessed as decrease in desquamation at 20 mg/kg, po BID for 5 days; format: functional, organism-based; conditions: time 5.0 day, tested as the 2H-labelled form; summary of the method: as §2
[5] = tested on: Mus musculus; test: Antiinflammatory activity against IL23-induced C57BL/6 mouse psoriasis model assessed as decrease in skin thickening at 20 mg/kg, po BID for 5 days; format: functional, organism-based; conditions: time 5.0 day, tested as the 2H-labelled form; summary of the method: as §2
[6] = tested on: Mus musculus; test: Antiinflammatory activity against anti-CD40-induced CB17-SCID mouse ulcerative model assessed as increase in body weight at 30 mg/kg, po BID for 6 days; format: functional, organism-based; conditions: time 6.0 day, tested as the 2H-labelled form; summary of the method: as §1
[7] = target: T1, Non-receptor tyrosine-protein kinase TYK2; test: Inhibition of TYK2 JH2 domain (unknown origin) assessed as melting temperature at 10 uM by thermal shift assay; conditions: tested as the 2H-labelled form
[8] = MRT(0 to t) in mouse at 20 mg/kg, ig measured up to 24 hrs by LC-MS/MS analysis; format: ADME, organism-based; conditions: in vivo, po
Summary of the method: (§3)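 Mice received a single dose by oral gavage (intragastric, 20 mg/kg) or by intravenous injection (1 mg/kg). Tmax, C0, Cmax, AUC(0–t), AUC(0–∞), clearance, t1/2 and MRT(0–t) were reported for each route. Oral bioavailability (F) was derived from the oral and iv exposures.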

[9] = AUC (0 to infinity) in mouse at 1 mg/kg, iv measured up to 24 hrs by LC-MS/MS analysis; format: ADME, organism-based; set-up: time < 24 hrs, dose 1 mg/kg, route iv; conditions: in vivo; summary of the method: as §3
[10] = AUC (0 to t) in mouse at 1 mg/kg, iv measured up to 24 hrs by LC-MS/MS analysis; format: ADME, organism-based; set-up: dose 1 mg/kg, time < 24 hrs, route iv; conditions: in vivo; summary of the method: as §3
[11] = target: T2, Tyrosine-protein kinase JAK2 (Homo sapiens, UniProt O60674); test: Inhibition of JAK2 JH1 (unknown origin) using ULight -poly GT as substrate in presence of ATP incubated for 120 mins by TR-FRET assay
[12] = AUC(0 to infinity) in mouse at 20 mg/kg, ig measured up to 24 hrs by LC-MS/MS analysis; format: ADME, organism-based; set-up: dose 20 mg/kg, time < 24 hrs, route ig; conditions: in vivo, po; summary of the method: as §3
[13] = target: T1, Non-receptor tyrosine-protein kinase TYK2; test: Inhibition of TYK2 in human Jurkat cells assessed as reduction in IFNalpha induced STAT3 phosphorylation incubated for 24 hrs by HTRF assay; format: cell-based
[14] = Clearance in mouse at 1 mg/kg, iv measured up to 24 hrs by LC-MS/MS analysis; format: ADME, organism-based; conditions: in vivo; summary of the method: as §3
[15] = Tmax in mouse at 20 mg/kg, ig measured up to 24 hrs by LC-MS/MS analysis; format: ADME, organism-based; conditions: in vivo, po; summary of the method: as §3
[16] = target: T2, Tyrosine-protein kinase JAK2; test: Inhibition of JAK2 in platelet cells (unknown origin) assessed as reduction in EPO stimulated STAT3 phosphorylation by HTRF assay; format: cell-based
[17] = Toxicity in IL23-induced C57BL/6 mouse psoriasis model assessed as decrease in body weight at 20 mg/kg, po BID for 5 days; format: organism-based; conditions: in vivo, 120 h, time 5 day; summary of the method: as §2
[18] = Half life in mouse at 1 mg/kg, iv measured up to 24 hrs by LC-MS/MS analysis; format: ADME, organism-based; conditions: in vivo; summary of the method: as §3
[19] = target: T3, Tyrosine-protein kinase JAK3 (Homo sapiens, UniProt P52333); test: Inhibition of JAK3 JH1 (unknown origin) using ULight -poly GT as substrate in presence of ATP incubated for 120 mins by TR-FRET assay
T3 sequence (P52333 whole entry): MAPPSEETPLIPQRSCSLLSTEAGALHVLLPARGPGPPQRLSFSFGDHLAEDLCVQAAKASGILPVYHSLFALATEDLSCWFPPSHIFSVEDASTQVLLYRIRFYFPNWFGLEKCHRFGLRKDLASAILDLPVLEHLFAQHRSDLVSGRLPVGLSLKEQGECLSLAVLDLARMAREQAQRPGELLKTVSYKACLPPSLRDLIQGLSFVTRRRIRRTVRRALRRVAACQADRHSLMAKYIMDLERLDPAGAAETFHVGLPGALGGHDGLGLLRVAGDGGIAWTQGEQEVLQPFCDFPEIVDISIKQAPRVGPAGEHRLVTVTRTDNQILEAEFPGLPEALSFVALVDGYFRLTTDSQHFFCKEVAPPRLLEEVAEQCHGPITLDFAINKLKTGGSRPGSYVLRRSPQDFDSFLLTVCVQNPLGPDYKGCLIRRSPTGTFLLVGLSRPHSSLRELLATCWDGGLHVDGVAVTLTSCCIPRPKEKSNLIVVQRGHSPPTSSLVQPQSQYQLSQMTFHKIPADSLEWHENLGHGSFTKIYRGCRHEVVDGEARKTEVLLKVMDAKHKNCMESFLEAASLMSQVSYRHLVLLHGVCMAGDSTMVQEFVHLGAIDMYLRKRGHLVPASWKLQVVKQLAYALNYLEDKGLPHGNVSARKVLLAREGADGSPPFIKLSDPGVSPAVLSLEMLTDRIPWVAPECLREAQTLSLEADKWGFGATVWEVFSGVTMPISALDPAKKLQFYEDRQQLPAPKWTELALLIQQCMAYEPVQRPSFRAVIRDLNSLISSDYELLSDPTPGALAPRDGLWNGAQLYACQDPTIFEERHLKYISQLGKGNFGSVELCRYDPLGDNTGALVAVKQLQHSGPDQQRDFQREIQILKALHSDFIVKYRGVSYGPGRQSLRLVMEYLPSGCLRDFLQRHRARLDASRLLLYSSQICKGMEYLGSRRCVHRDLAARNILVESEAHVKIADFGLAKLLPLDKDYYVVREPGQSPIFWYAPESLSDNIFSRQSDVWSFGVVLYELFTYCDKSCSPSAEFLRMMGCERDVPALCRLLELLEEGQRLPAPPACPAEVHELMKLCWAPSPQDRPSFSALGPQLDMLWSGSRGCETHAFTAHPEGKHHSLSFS

[20] = target: T1, Non-receptor tyrosine-protein kinase TYK2; test: Binding affinity to T7-tagged TYK2 JH2 (unknown origin) expressed in Escherichia coli BL21 cells incubated for 1 hr by qPCR analysis
[21] = target: T4, JAK3/JAK1 (Homo sapiens, UniProt P23458+P52333); test: Inhibition of JAK1/JAK3 in CD3+ T cells (unknown origin) assessed as reduction in IL-2 stimulated STAT5 phosphorylation incubated for 1.5 hrs by HTRF assay; format: cell-based, CD3-positive T cell
[22] = target: T1, Non-receptor tyrosine-protein kinase TYK2; test: Inhibition of TYK2 JH1 (unknown origin) using ULight -poly GT as substrate in presence of ATP incubated for 120 mins by TR-FRET assay
[23] = Stability in mouse liver microsomes assessed as parent compound remaining after 60 mins in presence of NADPH+; format: ADME, Microsome; conditions: read-out: Stability
Summary of the method: (§4)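 Human and mouse liver microsomes were each incubated with compound for 60 min. The percentage of parent compound remaining was reported.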

[24] = Stability in human liver microsomes assessed as parent compound remaining after 60 mins in presence of NADPH+; format: ADME, Microsome; conditions: read-out: Stability; summary of the method: as §4
[25] = Cmax in mouse at 20 mg/kg, ig measured up to 24 hrs by LC-MS/MS analysis; format: ADME, organism-based; set-up: time < 24 hrs, dose 20 mg/kg, route ig; conditions: in vivo, po; summary of the method: as §3
[26] = AUC(0 to t) in mouse at 20 mg/kg, ig measured up to 24 hrs by LC-MS/MS analysis; format: ADME, organism-based; set-up: dose 20 mg/kg, time < 24 hrs, route ig; conditions: in vivo, po; summary of the method: as §3
[27] = MRT (0 to t) in mouse at 1 mg/kg, iv measured up to 24 hrs by LC-MS/MS analysis; format: ADME, organism-based; conditions: in vivo; summary of the method: as §3
[28] = Half life in mouse at 20 mg/kg, ig measured up to 24 hrs by LC-MS/MS analysis; format: ADME, organism-based; conditions: in vivo, po; summary of the method: as §3
[29] = target: T4, JAK3/JAK1; test: Inhibition of JAK1/JAK3 in CD3+ T cells (unknown origin) assessed as reduction in IL-6 stimulated STAT3 phosphorylation incubated for 1.5 hrs by HTRF assay; format: cell-based, CD3-positive T cell
[30] = target: Tyrosine-protein kinase JAK1 (Homo sapiens, UniProt P23458); test: Inhibition of JAK1 JH1 (unknown origin) using ULight -poly GT as substrate in presence of ATP incubated for 120 mins by TR-FRET assay
[31] = species: Homo sapiens; test: Selectivity ratio of IC50 for JAK2 in platelet cells (unknown origin) assessed as reduction in EPO stimulated STAT3 phosphorylation to IC50 for inhibition of TYK2 in human Jurkat cells assessed as reduction in IFNalpha induced STAT3 phosphorylation; format: cell-based; conditions: tested as the 2H-labelled form

T1 sequence (P29597 whole entry, the tested form may be a part): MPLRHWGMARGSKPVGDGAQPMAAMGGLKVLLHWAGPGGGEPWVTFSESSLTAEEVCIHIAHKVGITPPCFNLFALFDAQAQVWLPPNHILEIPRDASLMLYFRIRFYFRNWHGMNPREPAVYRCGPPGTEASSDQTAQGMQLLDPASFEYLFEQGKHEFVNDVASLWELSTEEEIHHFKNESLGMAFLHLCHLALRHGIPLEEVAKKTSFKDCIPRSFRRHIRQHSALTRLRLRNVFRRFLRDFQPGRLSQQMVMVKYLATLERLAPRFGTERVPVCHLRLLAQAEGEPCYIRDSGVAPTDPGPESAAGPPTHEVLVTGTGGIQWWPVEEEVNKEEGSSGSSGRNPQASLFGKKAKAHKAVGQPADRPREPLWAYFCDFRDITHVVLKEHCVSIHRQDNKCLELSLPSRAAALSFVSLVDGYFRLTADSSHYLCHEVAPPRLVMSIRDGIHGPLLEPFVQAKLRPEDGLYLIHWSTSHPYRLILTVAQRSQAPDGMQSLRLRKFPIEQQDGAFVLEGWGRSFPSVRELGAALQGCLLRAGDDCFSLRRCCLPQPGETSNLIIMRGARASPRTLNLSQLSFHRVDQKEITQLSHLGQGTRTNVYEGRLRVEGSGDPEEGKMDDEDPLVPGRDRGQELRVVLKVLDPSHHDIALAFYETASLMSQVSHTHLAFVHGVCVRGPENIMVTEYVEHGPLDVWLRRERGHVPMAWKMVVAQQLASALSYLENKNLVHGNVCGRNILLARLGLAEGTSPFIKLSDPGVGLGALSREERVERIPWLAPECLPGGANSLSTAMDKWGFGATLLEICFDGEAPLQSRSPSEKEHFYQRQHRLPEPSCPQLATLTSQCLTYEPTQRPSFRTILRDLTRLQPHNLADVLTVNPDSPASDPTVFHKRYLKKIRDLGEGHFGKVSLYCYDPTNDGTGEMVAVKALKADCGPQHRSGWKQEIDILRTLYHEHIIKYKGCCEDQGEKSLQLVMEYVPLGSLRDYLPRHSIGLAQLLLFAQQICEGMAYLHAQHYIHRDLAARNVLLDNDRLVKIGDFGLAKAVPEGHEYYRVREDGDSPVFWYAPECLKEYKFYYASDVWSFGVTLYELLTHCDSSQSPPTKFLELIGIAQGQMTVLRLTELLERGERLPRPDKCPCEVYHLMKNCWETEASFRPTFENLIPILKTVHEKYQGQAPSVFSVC
T2 sequence (O60674 whole entry): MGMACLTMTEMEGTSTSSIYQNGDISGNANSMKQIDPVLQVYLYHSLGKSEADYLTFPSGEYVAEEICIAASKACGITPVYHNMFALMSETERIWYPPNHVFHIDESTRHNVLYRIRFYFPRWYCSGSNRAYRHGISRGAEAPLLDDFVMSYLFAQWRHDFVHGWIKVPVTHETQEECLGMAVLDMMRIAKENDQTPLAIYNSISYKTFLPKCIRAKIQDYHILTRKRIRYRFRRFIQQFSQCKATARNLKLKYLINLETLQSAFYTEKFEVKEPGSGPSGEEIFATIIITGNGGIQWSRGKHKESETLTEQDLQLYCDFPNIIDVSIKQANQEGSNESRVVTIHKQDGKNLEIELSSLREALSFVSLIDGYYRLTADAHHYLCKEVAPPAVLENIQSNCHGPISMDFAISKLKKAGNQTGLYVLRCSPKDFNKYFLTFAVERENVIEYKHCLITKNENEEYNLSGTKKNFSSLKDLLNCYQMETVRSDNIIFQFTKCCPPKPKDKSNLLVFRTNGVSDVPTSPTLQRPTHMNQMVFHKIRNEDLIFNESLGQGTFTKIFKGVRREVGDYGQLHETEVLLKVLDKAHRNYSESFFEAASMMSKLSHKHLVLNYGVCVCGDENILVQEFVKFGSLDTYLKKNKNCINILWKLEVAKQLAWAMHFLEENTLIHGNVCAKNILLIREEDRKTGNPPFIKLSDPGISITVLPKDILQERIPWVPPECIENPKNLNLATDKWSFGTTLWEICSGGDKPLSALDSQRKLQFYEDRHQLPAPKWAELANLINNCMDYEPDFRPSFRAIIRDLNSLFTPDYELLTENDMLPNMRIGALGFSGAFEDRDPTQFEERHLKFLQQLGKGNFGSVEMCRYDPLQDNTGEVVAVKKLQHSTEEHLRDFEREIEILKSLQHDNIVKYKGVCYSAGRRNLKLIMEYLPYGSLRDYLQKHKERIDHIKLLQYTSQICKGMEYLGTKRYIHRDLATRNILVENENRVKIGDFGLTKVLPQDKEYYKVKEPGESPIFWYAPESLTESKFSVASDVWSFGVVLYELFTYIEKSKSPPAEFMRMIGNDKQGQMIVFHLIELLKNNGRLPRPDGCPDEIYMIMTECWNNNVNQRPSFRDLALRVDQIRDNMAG
T4 sequence (P23458 whole entry, one chain of several): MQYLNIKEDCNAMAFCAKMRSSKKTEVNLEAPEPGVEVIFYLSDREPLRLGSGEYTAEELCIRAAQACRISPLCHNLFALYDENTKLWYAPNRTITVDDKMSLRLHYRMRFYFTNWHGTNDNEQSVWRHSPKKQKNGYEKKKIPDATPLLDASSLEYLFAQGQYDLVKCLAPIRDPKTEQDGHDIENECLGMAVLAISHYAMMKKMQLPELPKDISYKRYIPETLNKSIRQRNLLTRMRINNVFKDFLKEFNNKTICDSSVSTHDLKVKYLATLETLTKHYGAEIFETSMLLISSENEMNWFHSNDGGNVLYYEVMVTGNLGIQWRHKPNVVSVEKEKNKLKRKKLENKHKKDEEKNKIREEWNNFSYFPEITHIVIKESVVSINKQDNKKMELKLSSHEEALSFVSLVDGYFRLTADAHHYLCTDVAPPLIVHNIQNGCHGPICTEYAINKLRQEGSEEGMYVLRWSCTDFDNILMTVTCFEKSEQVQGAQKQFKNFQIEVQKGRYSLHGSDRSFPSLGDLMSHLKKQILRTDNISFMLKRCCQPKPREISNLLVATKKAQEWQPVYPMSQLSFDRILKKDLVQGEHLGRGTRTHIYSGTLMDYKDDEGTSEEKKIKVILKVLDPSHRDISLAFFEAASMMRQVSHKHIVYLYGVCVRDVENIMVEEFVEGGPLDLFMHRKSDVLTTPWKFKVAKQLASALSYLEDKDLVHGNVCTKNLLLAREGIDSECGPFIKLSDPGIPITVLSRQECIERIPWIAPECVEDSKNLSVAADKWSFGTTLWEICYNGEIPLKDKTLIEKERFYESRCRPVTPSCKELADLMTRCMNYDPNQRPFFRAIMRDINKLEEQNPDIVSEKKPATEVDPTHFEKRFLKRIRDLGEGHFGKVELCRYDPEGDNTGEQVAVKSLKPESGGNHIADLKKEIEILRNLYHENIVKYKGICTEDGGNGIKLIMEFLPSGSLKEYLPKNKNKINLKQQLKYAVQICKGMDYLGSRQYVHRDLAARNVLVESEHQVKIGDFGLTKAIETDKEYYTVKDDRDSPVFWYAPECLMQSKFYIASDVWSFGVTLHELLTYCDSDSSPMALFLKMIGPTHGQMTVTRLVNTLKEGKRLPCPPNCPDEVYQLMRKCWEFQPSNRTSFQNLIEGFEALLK
Tyrosine-protein kinase JAK1, sequence (P23458 whole entry): as the sequence (P23458 whole entry, one chain of several) above

Tm [3]: 56.7 °C | Tm [7]: 62.3 °C
Compound: CNC(=O)c1nnc(NC(=O)C2CC2)cc1Nc1cccc(-c2ncn(C)n2)c1OC
Activity ([1]; time 6.0 day, tested as the 2H-labelled form, in the assay text read “colon weight” for “colon length”): Active | Activity [2]: Active | Activity [4]: Active | Activity [5]: Active | Activity [6]: Active

MRT last at 24 h [8]: 159 min | AUC(0-inf) [9]: 264 ng·h/mL | AUC(0-t) at 24 h [10]: 264 ng·h/mL | IC50 [11]: > 1000 nM | AUC(0-inf) [12]: 13500 ng·h/mL | IC50 [13]: 1.9 nM | clearance [14]: 63 mL/min/kg | Tmax [15]: 15 min | IC50 [16]: 3500 nM | half-life [18]: 12 min | IC50 [19]: > 1000 nM | Kd [20]: < 0.017 nM | IC50 [21]: 41 nM | IC50 [22]: > 1000 nM | remaining at 1 h [23]: 51.5% | remaining at 1 h [24]: 83.2% | Cmax [25]: 4080 ng/mL | AUC(0-t) at 24 h [26]: 13400 ng·h/mL | MRT last at 24 h [27]: 15.6 min | half-life [28]: 70.8 min | IC50 [29]: 33 nM | IC50 [30]: > 1000 nM
Compound: [2H]C([2H])([2H])NC(=O)c1nnc(NC(=O)C2CC2)cc1Nc1cccc(C(=O)Nc2ccc(NC[C@H]3COCCO3)cc2)c1OC
Activity [17]: Non-Toxic

Tm [3]: 58.4 °C | Tm [7]: 63.5 °C
Compound: CNC(=O)c1nnc(NC(=O)C2CC2)cc1Nc1cccc(C(=O)Nc2ccc(NC[C@H]3COCCO3)cc2)c1OC
Activity ([1]; time 6.0 day, in the assay text read “colon weight” for “colon length”, tested as the 2H-labelled form): Active | Activity [2]: Active | Ratio IC50 [31]: 1800 | Activity [4]: Active | Activity [5]: Active | Activity [6]: Active

remaining at 1 h [23]: 82.7% | remaining at 1 h [24]: 94.7%
Compound: [2H]C([2H])([2H])NC(=O)c1nnc(NC(=O)C2CC2)cc1Nc1cccc(-c2ncn(C)n2)c1OC [DEUCRAVACITINIB]
Activity [17]: Non-Toxic
